Efflux pump inh: inhibitors of Candida antifungal efflux pumps expressed in yeast; S. cerevisiae Candida pump triplex, Nile Red efflux; inhibition, % at 10 µM; actives 0.44% (n = 330,000);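 active = plate passing quality check with inhibition over a set limit, or well fluorescence over plate mean plus 4 SD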;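 note: Nile Red retained in pooled yeast measured as flow cytometry median fluorescence; 0% = buffer negative control and 100% = Enniatin B positive control; higher means more Nile Red kept so more efflux inhibition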
T cruzi repl: blocks replication of Trypanosoma cruzi. T. cruzi beta-gal in NIH3T3, luminescence, 90 h. inhibition, % (no concentration beside the values). actives 1.4% (n = 300,000);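 active = mean inhibition across valid replicates above about 55%, limit read from the data; inconclusive = mean below that limit but half or more replicates reach it; inactive = mean below it, under half of replicates reach it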;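 note: signal also drops with host cell toxicity which is not excluded here; 0% = plate median of DMSO wells and 100% = zero luminescence signal; higher percent means less beta-gal luminescence so fewer parasites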
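Material: NIH/3T3 host cells with β-galactosidase reporter T. cruzi; Input: 5,000 host fibroblasts per well; Medium: DMEM, 2% fetal bovine serum; Compound: 50 nL DMSO compound solution per well; Schedule: 3 h host attachment, then at least 90 h co-culture; Detection: luminescent β-galactosidase signal after 60 min lysis.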
Mot1-301 SUMO: inhibitors of SUMOylation pathway: yeast Mot1-301 growth rescue; growth rescue, % at 18.8 µM; S. cerevisiae Mot1-301 growth rescue, ATP luminescence, 38.5C; percent above DMSO median, 100 means doubled; actives 1% (n = 320,000);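 active = every valid replicate shows activation above 250% relative to neutral control wells; inactive = the rest, any valid replicate at or below 250%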;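 note: OY570 slx delta 5 strain wells were the positive control but not used for scaling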
WT yeast gro inh: growth inhibition of WT yeast, mitochondrial fusion screen; actives 2.1% (n = 190,000); inhibition, % at 10 µM; mitochondrial fusion phenotypic screen, WT strain; in the data active = inhibition above about 58%; tested in S. cerevisiae
CSC inhib: cancer stem cell inhibition. inhibition, % at 7.5 µM. actives 1.1% (n = 300,000). cancer stem cell-like cells viability, luminescence. AID 2717; in the data active = inhibition above about 75%; inconclusive = no clear call, values can overlap the other calls; tested in HMLE shEcad cells
Beta cell apopt: blocks beta cell apoptosis. INS-1E cytokine-induced death, ATP luminescence, 48 h; percent of positive-control rescue, neutral wells zero. protection from apoptosis, % (concentration not given with the values). actives 0.8% (n = 300,000). AID 435005;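 active = Every replicate reaches about 75%, or at least half do and their mean reaches it too, limit read from the data; inconclusive = At least half of replicates reach the limit but their mean does not; inactive = Under half of replicates reach the limit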;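 note: 0% = cytokine-treated negative control wells and 100% = positive control rescue; higher means more ATP so stronger rescue from cytokine killing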
* hit, by the source's call; ? = inconclusive; nt = no result shown; + = active, no number. Most compounds without a hit are left out; they make up all but 4.8% or so of the library.

SMILES	Efflux pump inh	T cruzi repl	Mot1-301 SUMO	WT yeast gro inh	CSC inhib	Beta cell apopt
CC(C)c1ccc(/C=C/C(=O)Nc2nc3ccc([N+](=O)[O-])cc3s2)cc1	0.1	-1.9	2.8	24.5	36.5	15.8
CNC[C@@H](CC1CCCCC1)NC[C@H](CC(C)C)NCCc1cccc(C(F)(F)F)c1	nt	46.6	-66.1	nt	110.7*	112.2*
CCCN1CCN(CCCNC(=O)CCCn2nc(C)c3sc4ccccc4c3c2=O)CC1	-0.1	13.8	352.4*	nt	-1.2	0.0
CC1CN(C)CCC1OC(=O)c1ccccc1 (configuration not stated)	-0.1	51.6	45.4	nt	-7.0	-12.1
CCN1c2ccccc2-c2nc3ccccc3n2C1c1cccs1 (configuration not stated)	0.3	-1.4	103.4	64.4*	7.6	4.4
Cc1cc(NC(=O)C23CC4CC(C2)CC(n2cnc([N+](=O)[O-])n2)(C4)C3)no1	-0.1	54.6*	5.5	-14.4	-14.5	-9.6
CCOc1ccccc1/C=N/NC(=O)c1c(C)nc2ccc(Br)cn12	0.0	-9.8	10.7	nt	10.0	-0.6
NS(=O)(=O)c1ccc(CNC(=O)Cn2nc(C(F)F)cc2C(F)F)cc1	-0.2	nt	-5.4	nt	-7.2	1.6
O=c1c2ccccc2sn1-c1ccc(S(=O)(=O)N2CCCC2)cc1	0.1	62.6*	38.2	-3.5	5.0	12.1
CC(C)(C)c1ccc(/C=C(\c2nc3ccccc3[nH]2)S(=O)(=O)c2ccccc2)cc1	0.1	56.5*	-10.7	nt	125.4*	108.1*
Cc1ccc(C(c2c(C)n(C)n(-c3ccccc3)c2=O)c2c(C)n(C)n(-c3ccccc3)c2=O)s1	-0.2	2.6	0.8	-5.6	9.2	7.6
O=C(CN1C(=O)CCC1=O)NNc1ccc2ccccc2c1	-0.2	nt	200.6	70.6*	14.2	-9.1
COC(=O)Cc1ccc(N(Cc2ccccc2F)S(=O)(=O)c2ccc(Cl)cc2)cc1	0.0	26.9	125.8	68.8*	-1.2	-1.9
O=[N+]([O-])c1cc(Cl)ccc1N1CCN(c2ccccc2O)CC1	-0.1	24.7	0.1	75.4*	25.8	7.1
CCOC(=O)C1(CCOc2ccccc2)CCN(Cc2cccc(OC)c2OC)CC1	0.1	24.0	-3.6	nt	14.7	nt
O=C(COc1coc(CN2CCN(c3ccc(F)cc3)CC2)cc1=O)NC1CCCC1	-0.1	-0.8	297.3*	nt	-13.3	-1.4
S=C(NCCNCc1ccccc1)NC1CCCCC1	0.1	38.7	-3.4	62.5*	46.7	18.9
COc1ccc(N(CC(=O)Nc2cc(Cl)ccc2C)S(=O)(=O)c2c(C)n[nH]c2C)cc1	-0.3	-4.5	6.4	nt	38.4	12.7
CCC/C(C(=O)NCCO)=C1/c2ccccc2C(=O)N1c1ccccc1	-0.2	nt	6.1	nt	nt	1.1
COc1ccc(NC(=O)c2cccc3cccnc23)cc1S(N)(=O)=O	0.2	5.3	85.7	nt	-19.3	-0.8
CC1CCCN(C(=S)NC2CCCC2)C1 (configuration not stated)	0.1	-0.5	4.5	5.8	-3.7	4.4
CCN(CC)S(=O)(=O)c1cccc(NC(=O)c2ccc(Br)cc2)c1	0.0	16.6	-1.5	69.9*	-16.6	-15.7
CCN(C[C@H]1N[C@@](CC)(C(=O)OC)[C@H]2C(=O)N(C)C(=O)[C@@H]12)S(=O)(=O)c1ccc(OC)cc1	0.1	nt	7.6	nt	nt	-10.1
CN(C)c1oc(-c2ccc(OCc3ccc(Cl)cc3)cc2)nc1C#N	-0.1	62.6*	12.6	11.4	4.7	1.5
COc1ccc2c(c1)[C@H]1[C@H](CO2)[C@H](c2ccccc2)[C@]2(C)C(=O)Nc3ccccc3C(=O)N12	0.0	nt	108.6	nt	23.7	-10.1
SMILES	Efflux pump inh	T cruzi repl	Mot1-301 SUMO	WT yeast gro inh	CSC inhib	Beta cell apopt
Cn1c(N)c(C(=O)COC(=O)c2ccc(-c3ccccc3)cc2)c(=O)n(C)c1=O	0.2	nt	-0.2	nt	-19.1	-4.8
COc1ccccc1NC(=O)CC1S/C(=N/N=C(\C)C2CCCCC2)NC1=O (configuration not stated)	0.3	1.3	-20.9	nt	-2.0	-4.7
CCc1nnc(NC(=O)c2nc(S(=O)(=O)Cc3cccc(C)c3)ncc2Cl)s1	0.1	13.2	24.5	nt	109.6*	-30.4
CN1CCN(C(CNS(=O)(=O)c2ccc(F)cc2)c2cccnc2)CC1 (configuration not stated)	0.1	31.2	-7.3	-5.8	-20.2	-1.1
COCCNCCCCOc1ccc(Br)cc1C	-0.1	22.6	49.0	14.9	-4.3	-2.2
Cc1ccc2cc(C3C(C#N)=C(N)Oc4c3ccc3cccnc43)c(=O)[nH]c2c1 (configuration not stated)	-0.1	-7.7	-11.9	0.1	70.3	88.3*
NC1=NC(=O)C(Cc2ccc(OC(F)(F)F)cc2)S1 (configuration not stated)	-0.1	-1.8	-20.6	nt	2.0	-11.5
Cc1noc(C)c1COc1cccc(C(=O)Nc2ccc(OCc3ccccc3)cc2)c1	-0.4	20.2	5.2	7.0	98.0*	3.0
CC(=O)Nc1ccc(NC(=O)CSc2n[nH]c(-c3cccs3)n2)cc1	-0.1	-6.5	84.7	nt	0.7	0.1
CC1CCCCN1c1nnc(NC(=O)c2cc(-c3ccc(Br)cc3)on2)s1 (configuration not stated)	0.3	-11.9	-17.6	68.2*	62.8	-5.6
O=C1Cc2cc(S(=O)(=O)NCc3ccc(F)cc3)ccc2N1	-0.2	nt	0.6	nt	-7.2	-7.0
Cc1ccc(-c2cc(C(F)F)nc(NCc3cccs3)n2)cc1	-0.6	10.7	-1.1	-20.1	19.2	3.4
CCCOc1ccc(C(=O)Nc2ccc3c(c2)OCO3)cc1	0.0	2.4	15.1	nt	57.7	5.1
COc1ccc(-c2c[n+](CC(=O)OC3CC(C)CCC3C(C)C)c3n2CCC3)cc1 (configuration not stated)	0.1	49.2	7.7	11.7	-2.1	102.5*
CN(C)CCNC(=O)c1cc2sc3ccccc3c2s1	0.0	59.4*	1.4	1.1	1.5	-3.7
COc1cccc(O)c1CN1CCC(C(=O)Nc2ccc(Oc3cccnc3)cc2)CC1	-0.3	9.9	7.6	nt	6.5	1.9
c1cc(-c2noc(CC3CCCCC3)n2)ccn1	0.0	7.4	32.3	-7.0	-3.0	79.1*
COc1ccc(CNc2nnnn2C)c(OC)c1	-0.1	-16.3	-1.1	nt	-9.9	-6.1
CCOCCCNC(=O)c1c(-c2ccccc2)noc1C	0.0	-2.3	338.0*	-13.6	4.6	-3.2
CCCCNS(=O)(=O)c1cc2c3c(c1)CCN3C(=O)CC2	0.0	-10.4	3.2	nt	0.4	-7.1
CCC(C)Nc1cc(C)nc2ncnn12 (configuration not stated)	-0.1	0.4	+	-4.0	-1.1	2.1
CCN(CCCC(=O)c1ccc(F)cc1)CCc1ccccc1	0.3	58.4*	24.4	nt	7.5	nt
COc1ccc(CCN(C)CCC(=O)Nc2ccc(C)cc2)cc1OC	-0.4	58.6*	-8.8	2.1	-4.5	3.3
CC(C)(C)Sc1ccc2nc3c(n2c1)CCCC3	2.7	8.4	8.1	51.3	25.2	100.7*
CCOc1ccccc1C(=O)NCC(=O)N1CCN(Cc2ccc3c(c2)OCO3)CC1	0.1	nt	-8.3	nt	nt	17.1
CCOC(=O)/C(=N\Nc1ccccc1Cl)N1CC(C)OC(C)C1 (configuration not stated)	0.1	11.9	173.3	nt	15.7	0.5
c1ccc2c(CSc3ncnc4nc[nH]c34)cccc2c1	-0.1	-6.0	294.6*	65.4*	-4.8	-1.3
COc1ccc(S(=O)(=O)N2CCN(C(=S)Nc3ccc(S(N)(=O)=O)cc3)CC2)cc1	-0.4	4.0	-15.1	nt	-2.7	-2.3

Assay outcomes as filed in PubChem BioAssay.
